Measured values published in ChEMBL document CHEMBL1145212, “Fluorinated diaryl sulfides as serotonin transporter ligands: synthesis, structure-activity relationship study, and in vivo evaluation of fluorine-18-labeled compounds as PET imaging agents” (J Med Chem, 2005).

What was measured:
Conditions in all cases: tested as the 18F-labelled form
Rattus norvegicus [1] = species: Rattus norvegicus; assay: Regional uptake of [18F]AFA in thalamus of rat pretreated with compound citalopram; n=3; type: functional, organism-based
In short: (§1)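 Male Sprague-Dawley rats, three per group, received blocker (2 mg/kg iv in saline) or saline only (controls) 10–15 min before about 20 µCi of tail-vein F-18 radioligand. Killed 60 min after tracer. Blood and brain regions weighed and gamma-counted. %ID/g was decay- and tail-corrected; mean ± SD.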

Rattus norvegicus [2] = species: Rattus norvegicus; assay: Regional uptake of [18F]-AFA in striatum of rat pretreated with compound GBR-12935; n=3; type: functional, organism-based; in short: as §1
[3] = biological target: Sodium-dependent serotonin transporter (Rattus norvegicus) (UniProt P31652); assay: Specific binding of [18F]AFA in rat striatum after GBR-12935 treatment; n=3; type: functional, tissue-based
In short: (§2)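 Rats, three per group, were pretreated iv with blocker at 2 mg/kg in saline, or with saline as control, 10–15 min before tail-vein F-18 radioligand (about 20 µCi). Killed at 60 min and regional %ID/g determined. Specific binding = (region activity − cerebellum activity)/cerebellum activity; mean ± SD.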

Rattus norvegicus [4] = species: Rattus norvegicus; assay: Regional uptake of [18F]AFA in hypothalamus of rat pretreated with compound citalopram; n=3; type: functional, organism-based; in short: as §1
Rattus norvegicus [5] = species: Rattus norvegicus; assay: Regional uptake of [18F]-AFM in thalamus of rat pretreated with compound 7d; n=3
Rattus norvegicus [6] = species: Rattus norvegicus; assay: Regional uptake of [18F]AFA in striatum of rat pretreated with compound nisoxetine; n=3; type: functional, organism-based; in short: as §1
Rattus norvegicus [7] = species: Rattus norvegicus; assay: Regional uptake of [18F]-AFA in hypothalamus of rat pretreated with compound nisoxetine; n=3; type: functional, organism-based; in short: as §1
[8] = biological target: Sodium-dependent serotonin transporter (Rattus norvegicus) (UniProt P31652); assay: Specific binding of [18F]AFA in rat hippocampus after nisoxetine treatment; n=3; type: functional, tissue-based; in short: as §2
[9] = biological target: Sodium-dependent serotonin transporter (Rattus norvegicus) (UniProt P31652); assay: Specific binding of [18F]-AFA in rat striatum after nisoxetine treatment; n=3; type: functional, tissue-based; in short: as §2
Rattus norvegicus [10] = species: Rattus norvegicus; assay: Regional uptake of [18F]AFA in cerebellum of rat pretreated with compound 7d; n=3; type: functional, organism-based
[11] = biological target: Sodium-dependent serotonin transporter (Rattus norvegicus) (UniProt P31652); assay: Specific binding in rat hypothalamus at 10 min postinjection in vivo; type: functional, organism-based
In short: (§3)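 Male Sprague-Dawley rats, n=3 per time point, received about 20 µCi of F-18 radioligand in saline iv by tail vein and were killed at 10–120 min. %ID/g was measured with decay and tail-residual correction. Hypothalamic specific binding = (%ID/g hypothalamus − %ID/g cerebellum)/%ID/g cerebellum; mean ± SD.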

[12] = biological target: Sodium-dependent serotonin transporter (Rattus norvegicus) (UniProt P31652); assay: Specific binding of [18F]AFA in rat thalamus after nisoxetine treatment; n=3; type: functional, tissue-based; in short: as §2
Rattus norvegicus [13] = species: Rattus norvegicus; assay: Regional uptake of [18F]AFA in hypothalamus of rat pretreated with compound 7d; n=3; type: functional, organism-based
[14] = biological target: Sodium-dependent serotonin transporter (Rattus norvegicus) (UniProt P31652); assay: Specific binding of [18F]AFA in rat frontal cortex after nisoxetine treatment; n=3; type: functional, tissue-based; in short: as §2
[15] = biological target: Sodium-dependent serotonin transporter (Rattus norvegicus) (UniProt P31652); assay: Specific binding of [18F]AFA in rat hypothalamus after citalopram treatment; n=3; type: functional, tissue-based; in short: as §2
Rattus norvegicus [16] = species: Rattus norvegicus; assay: Regional uptake of [18F]AFA in striatum of rat pretreated with compound citalopram; n=3; type: functional, organism-based; in short: as §1
[17] = biological target: Sodium-dependent serotonin transporter (Rattus norvegicus) (UniProt P31652); assay: Specific binding of [18F]-AFA in rat striatum after citalopram treatment; n=3; type: functional, tissue-based; in short: as §2
Rattus norvegicus [18] = species: Rattus norvegicus; assay: Regional uptake of [18F]AFA in hippocampus of rat pretreated with compound citalopram; n=3; type: functional, organism-based; in short: as §1
Rattus norvegicus [19] = species: Rattus norvegicus; assay: Regional uptake of [18F]AFA in frontal cortex of rat pretreated with compound citalopram; n=3; type: functional, organism-based; in short: as §1
[20] = biological target: Sodium-dependent serotonin transporter (Rattus norvegicus) (UniProt P31652); assay: Specific binding of [18F]AFA in rat frontal cortex after citalopram treatment; n=3; type: functional, tissue-based; in short: as §2
[21] = biological target: Sodium-dependent serotonin transporter (Rattus norvegicus) (UniProt P31652); assay: Specific binding in rat hypothalamus at 60 min postinjection in vivo; type: functional, organism-based; in short: as §3
[22] = biological target: Sodium-dependent serotonin transporter (Rattus norvegicus) (UniProt P31652); assay: Specific binding in rat hypothalamus at 30 min postinjection in vivo; type: functional, organism-based; in short: as §3
[23] = biological target: Sodium-dependent serotonin transporter (Rattus norvegicus) (UniProt P31652); assay: Specific binding of [18F]AFA in rat hippocampus after citalopram treatment; n=3; type: functional, tissue-based; in short: as §2
[24] = biological target: Sodium-dependent serotonin transporter (Rattus norvegicus) (UniProt P31652); assay: Specific binding of [18F]AFA in rat thalamus after citalopram treatment; n=3; type: functional, tissue-based; in short: as §2

Chain of Sodium-dependent serotonin transporter (Rattus norvegicus) (P31652 whole entry): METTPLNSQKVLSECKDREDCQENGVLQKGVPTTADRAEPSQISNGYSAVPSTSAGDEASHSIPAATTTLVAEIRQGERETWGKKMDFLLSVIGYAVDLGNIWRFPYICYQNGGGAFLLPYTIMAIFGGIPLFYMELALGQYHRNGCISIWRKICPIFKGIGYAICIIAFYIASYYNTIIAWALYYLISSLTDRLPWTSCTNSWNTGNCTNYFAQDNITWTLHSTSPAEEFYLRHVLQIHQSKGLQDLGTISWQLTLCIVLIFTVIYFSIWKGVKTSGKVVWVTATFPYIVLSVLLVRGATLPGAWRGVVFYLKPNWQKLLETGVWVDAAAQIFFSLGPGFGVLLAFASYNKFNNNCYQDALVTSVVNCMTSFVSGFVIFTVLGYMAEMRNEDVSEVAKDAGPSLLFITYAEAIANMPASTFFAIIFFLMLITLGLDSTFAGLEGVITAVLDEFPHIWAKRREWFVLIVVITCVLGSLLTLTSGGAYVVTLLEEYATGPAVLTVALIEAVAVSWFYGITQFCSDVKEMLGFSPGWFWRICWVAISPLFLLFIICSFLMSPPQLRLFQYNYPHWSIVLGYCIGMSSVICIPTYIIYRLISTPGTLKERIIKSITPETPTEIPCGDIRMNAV

- Specific binding [3]: 4.37 %ID/g
- Specific binding [8]: 2.72 %ID/g
- Specific binding [9]: 3.59 %ID/g
- Specific binding [11]: 0.98 %ID/g
- Specific binding [12]: 4.71 %ID/g
- Specific binding [14]: 4.02 %ID/g
- Specific binding [15]: 1.37 %ID/g
- Specific binding [17]: 0.52 %ID/g
- Specific binding [20]: 0.36 %ID/g
- Specific binding [21]: 4.56 %ID/g
- Specific binding [22]: 2.27 %ID/g
- Specific binding [23]: 0.67 %ID/g
- Specific binding [24]: 1.05 %ID/g
SMILES: CN(C)Cc1ccccc1Sc1ccc(CF)cc1N
- Uptake (Rattus norvegicus [1]): 0.16 %ID/g
- Uptake (Rattus norvegicus [2]): 0.7 %ID/g
- Uptake (Rattus norvegicus [4]): 0.18 %ID/g
- Uptake (Rattus norvegicus [5]): 0.17 %ID/g
- Uptake (Rattus norvegicus [6]): 0.58 %ID/g
- Uptake (Rattus norvegicus [7]): 0.73 %ID/g
- Uptake (Rattus norvegicus [10]): 0.09 %ID/g
- Uptake (Rattus norvegicus [13]): 0.17 %ID/g
- Uptake (Rattus norvegicus [16]): 0.12 %ID/g
- Uptake (Rattus norvegicus [18]): 0.13 %ID/g
- Uptake (Rattus norvegicus [19]): 0.11 %ID/g
